System: T1, OR5H1
T1 sequence (whole entry): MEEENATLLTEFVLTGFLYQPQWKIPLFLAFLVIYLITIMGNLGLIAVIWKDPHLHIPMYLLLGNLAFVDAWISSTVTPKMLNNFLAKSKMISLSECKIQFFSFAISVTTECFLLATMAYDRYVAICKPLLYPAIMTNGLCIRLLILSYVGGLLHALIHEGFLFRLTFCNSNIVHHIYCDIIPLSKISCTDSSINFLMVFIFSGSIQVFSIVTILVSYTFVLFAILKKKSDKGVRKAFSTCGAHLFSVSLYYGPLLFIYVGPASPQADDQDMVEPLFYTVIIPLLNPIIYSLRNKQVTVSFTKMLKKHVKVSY
Conditions: stereoisomer not certain
In short: (§1)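 Each receptor–molecule pair is labelled responsive or non-responsive (inactive) according to whether the original authors judged the measured signal statistically different from baseline. The data were taken from the main text and supplementary material of published papers and checked for typos and inconsistencies. Assay methods differed by source, with transient luciferase assays in mammalian cell lines being common.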
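Also: active if original authors judged signal statistically different from baseline.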

| Structure (SMILES) | odorant receptor agonist call |
| --- | --- |
| CC1=C(O)C(=O)C(C)O1 (stereo not drawn) | inactive |
| CCC1OC(C)=C(O)C1=O (stereo not drawn) | inactive |
| CCC1OC(=O)C(O)=C1C (stereo not drawn) | inactive |
| CC1=C(O)C(=O)OC1C (stereo not drawn) | inactive |
| CC1=NC(C)C(C)S1 (stereo not drawn) | inactive |
| Cc1cnc(C)c(C)n1 | inactive |
| CCCC(S)CCOC(C)=O (stereo not drawn) | inactive |

System: T2, OR5H2
T2 sequence (whole entry): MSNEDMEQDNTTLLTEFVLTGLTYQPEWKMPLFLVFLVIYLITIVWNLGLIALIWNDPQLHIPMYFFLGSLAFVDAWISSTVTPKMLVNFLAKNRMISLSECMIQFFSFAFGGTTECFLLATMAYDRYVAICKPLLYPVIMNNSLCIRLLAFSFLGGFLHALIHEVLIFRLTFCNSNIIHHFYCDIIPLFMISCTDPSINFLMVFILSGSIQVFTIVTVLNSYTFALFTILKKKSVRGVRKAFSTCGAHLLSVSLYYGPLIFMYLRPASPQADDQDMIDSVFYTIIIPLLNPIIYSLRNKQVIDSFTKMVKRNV
Conditions: stereoisomer not certain
In short: as §1

| Structure (SMILES) | odorant receptor agonist call |
| --- | --- |
| CC(CO)CS (stereo not drawn) | inactive |
| CC1CCCCCCCCCCCCC(=O)C1 (stereo not drawn) | inactive |
| CC1=C(O)C(=O)C(C)O1 (stereo not drawn) | inactive |
| CCC1OC(C)=C(O)C1=O (stereo not drawn) | inactive |
| CC(=O)c1c(C)c([N+](=O)[O-])c(C(C)(C)C)c([N+](=O)[O-])c1C | inactive |
| CCC1OC(=O)C(O)=C1C (stereo not drawn) | inactive |
| CC1=C(O)C(=O)OC1C (stereo not drawn) | inactive |
| CCC(S)C(C)CO (stereo not drawn) | inactive |
| CCCCCC(=O)C(C)C(C)=O (stereo not drawn) | inactive |
| CCCCC(S)C(C)CO (stereo not drawn) | inactive |
| CC1=NC(C)C(C)S1 (stereo not drawn) | inactive |
| Cc1cnc(C)c(C)n1 | inactive |
| CCCC(S)CCOC(C)=O (stereo not drawn) | inactive |
| CCCCCC(S)C(C)CO (stereo not drawn) | inactive |
| CCCCCCC=CCCC=O | inactive |

Biological target: T3, OR5H6 (Homo sapiens) (UniProt Q8NGV6)
T3 sequence (whole entry): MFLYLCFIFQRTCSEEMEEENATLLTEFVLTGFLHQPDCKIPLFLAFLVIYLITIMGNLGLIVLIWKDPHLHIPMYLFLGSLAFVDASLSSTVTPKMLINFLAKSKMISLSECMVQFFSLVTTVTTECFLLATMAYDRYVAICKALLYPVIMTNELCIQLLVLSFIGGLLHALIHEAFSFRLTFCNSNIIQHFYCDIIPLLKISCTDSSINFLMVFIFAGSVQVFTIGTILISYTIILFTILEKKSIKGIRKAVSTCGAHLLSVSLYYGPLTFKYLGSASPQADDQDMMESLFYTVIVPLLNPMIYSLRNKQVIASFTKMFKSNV
Conditions: stereoisomer not certain
In short: as §1

| Structure (SMILES) | odorant receptor agonist call |
| --- | --- |
| CC(CO)CS (stereo not drawn) | inactive |
| CC1CCCCCCCCCCCCC(=O)C1 (stereo not drawn) | inactive |
| CC1=C(O)C(=O)C(C)O1 (stereo not drawn) | inactive |
| CCC1OC(C)=C(O)C1=O (stereo not drawn) | inactive |
| CC(=O)c1c(C)c([N+](=O)[O-])c(C(C)(C)C)c([N+](=O)[O-])c1C | inactive |
| CCC1OC(=O)C(O)=C1C (stereo not drawn) | inactive |
| CC1=C(O)C(=O)OC1C (stereo not drawn) | inactive |
| CCC(S)C(C)CO (stereo not drawn) | inactive |
| CCCCCC(=O)C(C)C(C)=O (stereo not drawn) | inactive |
| CCCCC(S)C(C)CO (stereo not drawn) | inactive |
| CC1=NC(C)C(C)S1 (stereo not drawn) | inactive |
| Cc1cnc(C)c(C)n1 | inactive |
| CCCC(S)CCOC(C)=O (stereo not drawn) | inactive |
| CCCCCC(S)C(C)CO (stereo not drawn) | inactive |
| CCCCCCC=CCCC=O | inactive |

Biological target: T4, OR5I1 (Homo sapiens) (UniProt Q13606)
T4 sequence (whole entry): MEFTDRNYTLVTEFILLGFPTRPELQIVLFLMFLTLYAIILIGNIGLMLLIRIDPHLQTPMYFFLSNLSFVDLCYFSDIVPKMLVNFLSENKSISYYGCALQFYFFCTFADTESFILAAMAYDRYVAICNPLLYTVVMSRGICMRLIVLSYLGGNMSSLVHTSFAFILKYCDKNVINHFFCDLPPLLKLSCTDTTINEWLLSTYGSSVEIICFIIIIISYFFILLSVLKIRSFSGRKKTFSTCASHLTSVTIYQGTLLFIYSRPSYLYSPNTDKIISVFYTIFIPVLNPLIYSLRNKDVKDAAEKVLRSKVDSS
Conditions: stereoisomer not certain
In short: as §1

| Structure (SMILES) | odorant receptor agonist call |
| --- | --- |
| CC1CCCCCCCCCCCCC(=O)C1 (stereo not drawn) | inactive |
| CC1=C(O)C(=O)C(C)O1 (stereo not drawn) | inactive |
| CCC1OC(C)=C(O)C1=O (stereo not drawn) | inactive |
| CC(=O)c1c(C)c([N+](=O)[O-])c(C(C)(C)C)c([N+](=O)[O-])c1C | inactive |
| CCC1OC(=O)C(O)=C1C (stereo not drawn) | inactive |
| CC1=C(O)C(=O)OC1C (stereo not drawn) | inactive |
| CC1=NC(C)C(C)S1 (stereo not drawn) | inactive |
| Cc1cnc(C)c(C)n1 | inactive |
| CCCC(S)CCOC(C)=O (stereo not drawn) | inactive |
| CCCCCCC=CCCC=O | inactive |

Biological target: T5, OR5J2 (Homo sapiens) (UniProt Q8NH18)
T5 sequence (whole entry): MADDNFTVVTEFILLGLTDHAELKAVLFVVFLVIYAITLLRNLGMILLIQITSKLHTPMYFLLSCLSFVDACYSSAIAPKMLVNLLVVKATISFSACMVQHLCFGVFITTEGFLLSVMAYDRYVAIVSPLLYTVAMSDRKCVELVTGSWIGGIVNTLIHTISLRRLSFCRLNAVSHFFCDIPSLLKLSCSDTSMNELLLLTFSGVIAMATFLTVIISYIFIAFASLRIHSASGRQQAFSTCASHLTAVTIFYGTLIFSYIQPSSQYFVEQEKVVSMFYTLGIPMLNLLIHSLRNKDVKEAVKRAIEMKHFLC
Conditions: stereoisomer not certain
In short: as §1

| Structure (SMILES) | odorant receptor agonist call |
| --- | --- |
| CC(CO)CS (stereo not drawn) | inactive |
| CC1CCCCCCCCCCCCC(=O)C1 (stereo not drawn) | inactive |
| CC1=C(O)C(=O)C(C)O1 (stereo not drawn) | inactive |
| CCC1OC(C)=C(O)C1=O (stereo not drawn) | inactive |
| CC(=O)c1c(C)c([N+](=O)[O-])c(C(C)(C)C)c([N+](=O)[O-])c1C | inactive |
| CCC1OC(=O)C(O)=C1C (stereo not drawn) | inactive |
| CC1=C(O)C(=O)OC1C (stereo not drawn) | inactive |
| CCC(S)C(C)CO (stereo not drawn) | inactive |
| CCCCCC(=O)C(C)C(C)=O (stereo not drawn) | inactive |
| CCCCC(S)C(C)CO (stereo not drawn) | inactive |
| CC1=NC(C)C(C)S1 (stereo not drawn) | inactive |
| Cc1cnc(C)c(C)n1 | inactive |
| CCCC(S)CCOC(C)=O (stereo not drawn) | inactive |
| CCCCCC(S)C(C)CO (stereo not drawn) | inactive |
| CCCCCCC=CCCC=O | inactive |

Biological target: T6, OR5K1 (Homo sapiens) (UniProt Q8NHB7)
T6 sequence (whole entry): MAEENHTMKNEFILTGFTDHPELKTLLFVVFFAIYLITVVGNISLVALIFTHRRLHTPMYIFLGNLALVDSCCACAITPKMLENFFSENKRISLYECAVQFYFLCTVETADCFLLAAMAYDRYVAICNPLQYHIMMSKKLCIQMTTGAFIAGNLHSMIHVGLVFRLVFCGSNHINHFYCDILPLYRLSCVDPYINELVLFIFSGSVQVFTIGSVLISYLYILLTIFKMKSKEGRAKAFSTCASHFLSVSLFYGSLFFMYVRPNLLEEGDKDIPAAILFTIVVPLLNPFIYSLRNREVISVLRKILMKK
Conditions: stereoisomer not certain
In short: as §1

| Structure (SMILES) | odorant receptor agonist call |
| --- | --- |
| CC(CO)CS (stereo not drawn) | inactive |
| CCC(C)c1nccnc1OC (stereo not drawn) | active |
| CC1=C(O)C(=O)C(C)O1 (stereo not drawn) | inactive |
| Cc1cnc(C)cn1 | active |
| CCc1nccnc1CC | active |
| CC(=O)c1cnccn1 | active |
| CCC1OC(C)=C(O)C1=O (stereo not drawn) | inactive |
| CCc1nccnc1C(C)=O | active |
| CC1CCc2nccnc21 (stereo not drawn) | active |
| CCC1OC(=O)C(O)=C1C (stereo not drawn) | inactive |
| CC1=C(O)C(=O)OC1C (stereo not drawn) | inactive |
| COc1nccnc1C(C)C | active |
| Cc1nccnc1C | active |
| COc1nccnc1CC(C)C | active |
| CCC(S)C(C)CO (stereo not drawn) | inactive |
| CCCCCC(=O)C(C)C(C)=O (stereo not drawn) | inactive |
| COc1cnccn1 | active |
| C=Cc1cnccn1 | active |
| CCCCC(S)C(C)CO (stereo not drawn) | inactive |
| CC1=NC(C)C(C)S1 (stereo not drawn) | active |
| Cc1cnc(C)c(C)n1 | active |
| Cc1cncc(C)n1 | active |
| CC(=O)c1nccnc1C | active |
| CCc1nccnc1OC | active |
| CCCC(S)CCOC(C)=O (stereo not drawn) | inactive |
| CCc1cnc(C)c(C)n1 | inactive |
| Cc1cnccn1 | active |
| CCCCCC(S)C(C)CO (stereo not drawn) | inactive |
| CCc1nccnc1C | active |
| CCCCCCC=CCCC=O | inactive |

Biological target: T7, OR5K2 (Homo sapiens) (UniProt Q8NHB8)
T7 sequence (whole entry): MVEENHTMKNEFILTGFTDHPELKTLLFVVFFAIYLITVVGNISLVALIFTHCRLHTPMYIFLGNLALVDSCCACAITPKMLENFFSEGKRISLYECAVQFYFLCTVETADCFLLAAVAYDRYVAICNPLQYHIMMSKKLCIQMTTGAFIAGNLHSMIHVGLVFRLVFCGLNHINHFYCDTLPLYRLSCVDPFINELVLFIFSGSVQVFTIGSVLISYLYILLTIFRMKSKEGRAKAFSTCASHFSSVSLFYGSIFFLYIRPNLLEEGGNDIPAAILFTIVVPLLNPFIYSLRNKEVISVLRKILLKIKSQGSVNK
Conditions: stereoisomer not certain
In short: as §1

| Structure (SMILES) | odorant receptor agonist call |
| --- | --- |
| CC(CO)CS (stereo not drawn) | inactive |
| CC1CCCCCCCCCCCCC(=O)C1 (stereo not drawn) | inactive |
| CCC(C)c1nccnc1OC (stereo not drawn) | inactive |
| CC1=C(O)C(=O)C(C)O1 (stereo not drawn) | inactive |
| Cc1cnc(C)cn1 | inactive |
| CCc1nccnc1CC | inactive |
| CC(=O)c1cnccn1 | inactive |
| CCC1OC(C)=C(O)C1=O (stereo not drawn) | inactive |
| CCc1nccnc1C(C)=O | inactive |
| CC(=O)c1c(C)c([N+](=O)[O-])c(C(C)(C)C)c([N+](=O)[O-])c1C | inactive |
| CC1CCc2nccnc21 (stereo not drawn) | inactive |
| CCC1OC(=O)C(O)=C1C (stereo not drawn) | inactive |
| CC1=C(O)C(=O)OC1C (stereo not drawn) | inactive |
| COc1nccnc1C(C)C | inactive |
| Cc1nccnc1C | inactive |
| COc1nccnc1CC(C)C | inactive |

| Structure (SMILES) | odorant receptor agonist call |
| --- | --- |
| CCC(S)C(C)CO (stereo not drawn) | inactive |
| CCCCCC(=O)C(C)C(C)=O (stereo not drawn) | inactive |
| COc1cnccn1 | inactive |
| C=Cc1cnccn1 | inactive |
| CCCCC(S)C(C)CO (stereo not drawn) | inactive |
| CC1=NC(C)C(C)S1 (stereo not drawn) | inactive |
| Cc1cnc(C)c(C)n1 | inactive |
| Cc1cncc(C)n1 | inactive |
| CC(=O)c1nccnc1C | inactive |
| CCc1nccnc1OC | inactive |
| CCCC(S)CCOC(C)=O (stereo not drawn) | inactive |
| Cc1cnccn1 | inactive |
| CCCCCC(S)C(C)CO (stereo not drawn) | inactive |
| CCc1nccnc1C | inactive |
| CCCCCCC=CCCC=O | inactive |
